Results from different studies.
Each line is one published result; the experiments were not run side by side.
Target: Serine/threonine-protein kinase 17A (STK17A, Homo sapiens, UniProt Q9UEE5)

| Compound | test | conditions | endpoint | value |
| --- | --- | --- | --- | --- |
| O=C(NCCCNc1nc(Nc2cccc(NC(=O)N3CCCC3)c2)ncc1I)c1cccs1 | enzyme activity, inhibitor, radiometric | 1 µM | remaining activity | 2% |
| C=CC(=O)Nc1cc(Nc2nccc(Nc3cc(Cl)c(F)cc3C(C)(C)O)n2)c(OC)cc1N1CC[C@@H](N(C)C)C1 | enzyme activity, inhibitor | 1 µM | inhibition | 1% |
| O=C(O)[C@H]1[C@H](Cn2nnc3ccccc3c2=O)CC[C@@H]1C(=O)c1ccc(OCCC2CCOCC2)cc1 | cell-free assay, competition with immobilised ligand | 1 µM | remaining binding | 97% |
| Cc1ccc(Nc2nccc(N(C)c3ccc4c(C)n(C)nc4c3)n2)cc1S(N)(=O)=O | cell-free assay | 0.3 µM | inhibition | -6% |
| Cc1ccc(NC(=O)c2ccc(CN3CCN(C)CC3)cc2)cc1Nc1nc(-c2cccnc2)cs1 | cell-free assay | 0.5 µM | remaining signal | 104% |
| N#CC1(c2ccccn2)CCN(Cc2cc(C(=O)N3CCCC3)c(=O)n3ccccc23)CC1 | cell-free assay, competition with immobilised ligand | 1 µM | remaining binding | 96% |
| Oc1cccc(-c2nc(N3CCOCC3)c3oc4ncccc4c3n2)c1 | cell-free assay | 0.5 µM | remaining signal | 93.8% |
| Nc1ncnc2occ(-c3ccc(NC(=O)Nc4cc(C(F)(F)F)ccc4F)cc3)c12 | cell-free assay | 20 µM | remaining signal | 55% |
| NS(=O)(=O)c1ccc(CNc2ccnc(Nc3cccc(NC(=O)N4CCCC4)c3)n2)cc1 | enzyme activity, inhibitor, radiometric | 1 µM | remaining activity | 82% |
| CN(C)C(=O)Cn1cc(-c2nc(C3(c4ccc(-c5cnc(N)nc5)cc4)CC3)no2)cn1 | cell-free assay, competition with immobilised ligand | 1 µM | remaining binding | 100% |
| Cc1nn(CC(F)(F)F)cc1Nc1ncc(Br)c(NCCCNC(=O)C2CCC2)n1 | enzyme activity, inhibitor, radiometric | 1 µM | remaining activity | 5% |
| Cc1cc(NC(=O)c2cccc3cc(-c4cccc5[nH]nc(N)c45)ccc23)ccc1F | enzyme activity, inhibitor | 0.1 µM | activity vs control | 81% |
| CC(=O)C1=C(C)N(c2cccc(C(F)(F)F)c2)C(=O)N[C@@H]1c1ccc(C#N)nc1 | cell-free assay, competition with immobilised ligand | 1 µM | remaining binding | 93.7% |
| Brc1cnc(Nc2cccc(CN3CCOCC3)c2)nc1NCCc1c[nH]cn1 | enzyme activity, inhibitor, radiometric | 1 µM | remaining activity | 8% |
| COc1cc2ncnc(Nc3ccc(F)c(Cl)c3)c2cc1OCCCN1CCOCC1 | cell-free assay | 0.5 µM | remaining signal | 96% |
| Cc1c[nH]c2nccc(Oc3c(F)cc(Nc4cc(Cl)nc(N)n4)cc3F)c12 | cell-free assay, competition with immobilised ligand | 0.1 µM | remaining binding | 100% |
| Cc1nn(CC(F)(F)F)cc1Nc1ncc(C2CC2)c(NCCc2c[nH]cn2)n1 | enzyme activity, inhibitor, radiometric | 1 µM | remaining activity | 107% |
